# Sampled rows, rich in hits. Any-hit rate of the full collection: about 1.3%.
# RBBP9 inhibitor = human RBBP9 inhibitors, primary screen, biochemical, fluorescence polarization, FP-Rh probe, HTS; recombinant RBBP9; inhibition, % at 7.94 µM; 0.2% of 220,000 active; AID 1515, 2009;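 active means inhibition above the campaign mean of all tested compounds plus 3 SD, cut at about 14% in these data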;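 further: plate controls were DMSO wells with RBBP9 for no effect and wells lacking RBBP9 protein for full effect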
# Target sequence (O75884 whole entry, looked up): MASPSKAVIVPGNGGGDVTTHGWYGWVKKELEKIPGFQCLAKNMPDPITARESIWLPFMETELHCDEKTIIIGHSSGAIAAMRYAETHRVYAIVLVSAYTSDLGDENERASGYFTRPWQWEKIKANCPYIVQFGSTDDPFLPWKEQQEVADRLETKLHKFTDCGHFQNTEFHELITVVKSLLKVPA
#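 System: RBBP9 protein / Buffer or medium: Tris/NaCl buffer pH 8.0 with 0.1% Pluronic / Probe or stimulus: Serine-hydrolase probe FP-Rh, 375 nM pre-mixing / Dosing: 7.94 µM single dose, 0.794% DMSO / Times: enzyme-compound preincubation 30 min, then probe labeling 45 min, 25 °C / Technique: fluorescence polarization (mP), excitation 525 nm, emission 598 nm / Replication: singlicate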
# PME-1 inh = PME-1 inhibitors via competitive probe labeling, primary screen, biochemical, fluorescence polarization, FP-Rh probe, HTS; recombinant PME-1; inhibition, % at 5.9 µM; 0.53% of 320,000 active; AID 2130, 2009;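 active means inhibition above the campaign mean of all compounds plus 3 SD, cut at about 26% in these data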;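 further: competitive labeling of PME-1 active site by serine hydrolase directed probe; 0% = PME-1 with DMSO and 100% = wells lacking PME-1 enzyme; inhibitors block probe labeling so polarization falls and inhibition rises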
# PAD4 inh = human PAD4 inhibitors, primary screen, biochemical, fluorescence polarization, 1536-well format; 0.41% of 330,000 active; AID 485272, 2010; Protein-arginine deiminase type-4 (Homo sapiens), Q9UM07; recombinant PAD4, RCA probe fluorescence polarization; inhibition, % at 6.36 µM;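 active means percent inhibition above a cutoff equal to the mean of all tested compounds plus 3 SD, cut at about 15% in these data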;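 further: 0% = PAD4 with RCA probe and DMSO and 100% = probe without PAD4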
# Fam108B inh = mouse Fam108B serine hydrolase inhibitors, primary screen, counter-screen for RBBP9 inhibitor project, biochemical, fluorescence polarization; AID 1947, 2009; recombinant Fam108B, FP-Rh probe fluorescence polarization; inhibition, % at 9.51 µM; 0.33% of 300,000 active;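 active means inhibition above the screen mean inhibition plus 3 SD, computed separately per campaign, cut at about 18% in these data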;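 further: inhibitors lower polarization as less probe binds the enzyme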
# LYPLA1 inh = LYPLA1 inhibitors, primary screen, counter-screen for PME1 inhibitor project, biochemical, fluorescence polarization, FP-Rh probe ABPP; inhibition, % at 5.9 µM; recombinant LYPLA1; 0.16% of 320,000 active;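 active means inhibition above the mean of all tested compounds plus 3 SD, set per campaign, cut at about 14% in these data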;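 further: inhibitors block serine hydrolase probe labeling of LYPLA1 so polarization falls; 0% = enzyme with DMSO and 100% = wells lacking LYPLA1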
# Target sequence (O75608 whole entry, looked up): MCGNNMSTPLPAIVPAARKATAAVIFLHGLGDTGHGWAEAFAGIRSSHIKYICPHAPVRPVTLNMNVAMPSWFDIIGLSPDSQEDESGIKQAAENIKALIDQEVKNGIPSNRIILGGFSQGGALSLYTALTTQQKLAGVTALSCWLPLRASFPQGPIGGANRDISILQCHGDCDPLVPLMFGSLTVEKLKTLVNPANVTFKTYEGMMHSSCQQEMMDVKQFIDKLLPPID
# LYPLA2 inh = LYPLA2 inhibitors, primary screen, counter-screen for PME1 inhibitor project, biochemical, fluorescence polarization, FP-Rh probe ABPP. Acyl-protein thioesterase 2 (Homo sapiens), O95372. recombinant LYPLA2. inhibition, % at 5.9 µM. 0.38% of 320,000 active;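 active means inhibition above the screen-wide mean plus 3 SD, limit set per campaign, cut at about 26% in these data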;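 further: 0% = LYPLA2 with DMSO and 100% = wells lacking LYPLA2 enzyme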
# Target sequence (O95372 whole entry, looked up): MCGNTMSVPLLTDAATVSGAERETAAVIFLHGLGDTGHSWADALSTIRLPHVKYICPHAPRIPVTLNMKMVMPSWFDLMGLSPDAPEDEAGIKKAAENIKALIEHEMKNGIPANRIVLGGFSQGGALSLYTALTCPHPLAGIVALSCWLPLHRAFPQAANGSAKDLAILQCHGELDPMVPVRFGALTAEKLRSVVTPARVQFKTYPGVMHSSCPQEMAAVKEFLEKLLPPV
# RBBP9 confirm = human RBBP9 inhibitors, retest, confirmation, biochemical, fluorescence polarization, FP-Rh probe, triplicate; shares compounds with RBBP9 inhibitor; inhibition, % at 7.94 µM; 36% of 410 active; recombinant RBBP9; AID 1537, 2009;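 active means inhibition above the hit cutoff derived for the primary screen, cut at about 15% in these data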;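 further: 0% = RBBP9 with DMSO and 100% = wells lacking RBBP9 protein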
# Fam108b confirm = mouse Fam108b serine hydrolase inhibitors, confirmation, counter-screen for RBBP9 inhibitor project, biochemical, fluorescence polarization, triplicate; AID 1978, 2009; shares compounds with Fam108B inh; inhibition, % at 9.51 µM; 44% of 930 active; recombinant Fam108b, FP-Rh probe fluorescence polarization;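 active means inhibition above a limit from the primary screen, the mean over all compounds plus 3 SD, cut at about 19% in these data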;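 further: 0% = median of active Fam108b wells and 100% = catalytically dead S170A mutant; inhibitors free the probe so polarization falls as inhibition rises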
# Fam108b inh = inhibition of mouse Fam108b by HTS hits, late-stage follow-up, biochemical, gel-based ABPP, soluble recombinant form; shares compounds with Fam108B inh; fluorophosphonate probe; inhibition, % at 20 µM; 44% of 260 active; AID 588649, 2011; in the data active means inhibition above about 40%
# LYPLA1 conf = LYPLA1 inhibitors, retest, confirmation, counter-screen for PME1 inhibitor project, biochemical, fluorescence polarization, FP-Rh probe ABPP; shares compounds with LYPLA1 inh; recombinant LYPLA1; 69% of 480 active; inhibition, % at 5.9 µM; AID 2233, 2010;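 active means mean inhibition across replicates above the hit cutoff set in the primary screen, cut at about 15% in these data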;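 further: loss of FP-Rh probe labeling of LYPLA1 seen as lower polarization; 0% = LYPLA1 with DMSO and 100% = wells lacking LYPLA1 enzyme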
# LYPLA2 confirm = LYPLA2 inhibitors, retest, confirmation, counter-screen for PME1 inhibitor project, biochemical, fluorescence polarization, FP-Rh probe ABPP; inhibition, % at 5.9 µM; shares compounds with LYPLA2 inh; AID 2232, 2010; 72% of 1,100 active; recombinant LYPLA2;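 active means mean inhibition across replicates above the hit cutoff set in the primary screen, cut at about 26% in these data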;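 further: blocked labeling of the enzyme by serine hydrolase FP-Rh probe lowers polarization; 0% = enzyme with DMSO and 100% = wells lacking LYPLA2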
# PAD4 confirm = human PAD4 inhibitors, confirmation, biochemical, fluorescence polarization; inhibition, % at 6.36 µM; 28% of 1,200 active; recombinant PAD4, RCA probe fluorescence polarization; shares compounds with PAD4 inh;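 active means mean inhibition across replicates above the hit cutoff set by the earlier primary screen, cut at about 15% in these data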;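 further: inhibitors block active-site labeling by the probe so polarization falls; 0% = PAD4 with probe and DMSO and 100% = probe without PAD4 enzyme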
# An asterisk follows results filed as active; / = not tested or not shown.
SMILES,RBBP9 inhibitor,PME-1 inh,PAD4 inh,Fam108B inh,LYPLA1 inh,LYPLA2 inh,RBBP9 confirm,others
O=C(O)c1ccc(/C=N/NC(=O)c2ccc(CN3c4cccc5cccc(c45)S3(=O)=O)cc2)cc1,-28,-38,-10,-23,-25,-12,/,
CC(C)(C)c1ccc(C(=O)C2CCCN(C(=O)CN3CCCC3=O)C2)cc1 (stereo not drawn),0,1,0,-2,-3,1,/,
O=c1ccc2c(-c3ccccc3)c3ccc(O)cc3oc-2c1,/,5,29*,26*,46*,41*,/,Fam108b confirm=42*;Fam108b inh=25;LYPLA1 conf=33*;LYPLA2 confirm=29*;PAD4 confirm=63*
COc1cc(NC(=O)CN2C(=O)COc3ccc(S(=O)(=O)N4CCOCC4)cc32)cc(OC)c1,/,-1,0,1,-3,7,/,
O=c1c2cnn(-c3ccccc3)c2nc(-c2cccs2)n1-c1ccc(Cl)cc1,5,5,1,-11,-4,3,/,
Fc1ccc(CSc2nnc(-c3cccnc3)o2)cc1,-12,6,-3,-5,1,0,/,
O=C(O)CCNc1ccc(NCCC(=O)O)c2c1C(=O)c1ccccc1C2=O,/,27*,22*,36*,9,24,/,Fam108b confirm=26*;PAD4 confirm=11
COc1ccc(NC(=S)NNc2ccc(S(=O)(=O)Nc3ccccc3C(=O)O)cc2[N+](=O)[O-])cc1,22*,50*,9,52*,4,9,15*,Fam108b confirm=15
CCNc1ccccc1CP(=O)(c1ccccc1)c1ccccc1O (stereo not drawn),/,70*,11,25*,51*,64*,/,Fam108b confirm=10;LYPLA1 conf=2;LYPLA2 confirm=5
CCOC(=O)c1c(C)oc2c(CC(=O)c3ccccc3)c(Cl)c(O)c(O)c12,16*,10,-2,2,-3,5,13,
CCCCn1c(NS(=O)(=O)c2ccccc2)c(S(=O)(=O)c2ccc(C)cc2)c2nc3ccccc3nc21,-14,28*,66*,54*,64*,56*,/,Fam108b confirm=2;LYPLA1 conf=82*;LYPLA2 confirm=91*;PAD4 confirm=-5
CC(C)N=c1cc2n(-c3ccc(Cl)cc3)c3ccccc3nc-2cc1Nc1ccc(Cl)cc1,/,32*,20*,39*,31*,43*,/,Fam108b confirm=8;LYPLA1 conf=15*;LYPLA2 confirm=7;PAD4 confirm=28*
COc1cc(-c2ccc(Nc3ccccc3C(=O)O)c(OC)c2)ccc1Nc1ccccc1C(=O)O,24*,/,/,/,/,/,46*,
COc1ccc(/C=N/NC(=O)Cn2nnc3ccccc32)cc1OC,-3,1,0,-1,0,-2,/,
Cc1c(Br)c(O)c(Br)c2sc(=O)oc12,25*,18,-1,29*,-6,0,38*,Fam108b confirm=1
CCOc1cccc(/C=N/NC(=S)Nc2cc(S(=O)(=O)N3CCOCC3)ccc2N2CCOCC2)c1O,-3,32*,3,18*,2,34*,/,Fam108b confirm=13;LYPLA2 confirm=43*
CNC(=O)C1CCN(S(=O)(=O)c2c(C)noc2/C=C/c2cccc(OC)c2)CC1,/,0,-1,2,0,0,/,
CCCCOc1[nH]c2nc(-c3ccco3)n(Cc3ccco3)c(=N)c2c1C#N,18*,14,9,20*,-1,4,11,Fam108b confirm=13
O=[N+]([O-])c1cccc(N/N=C/c2cccc(O)c2O)c1,-2,41*,-1,26*,-8,-3,/,Fam108b confirm=11
COc1ccc(NC(=O)CS(=O)(=O)c2ccccc2Cl)cc1,/,-3,-5,2,-3,-1,/,
CCCC(c1nnnn1C1CCCC1)N1CCN(c2ccccc2F)CC1 (stereo not drawn),-1,2,-1,-4,4,0,/,
CC(=O)NC(=S)Nc1cccc([N+](=O)[O-])c1,17*,-7,-6,-3,6,3,1,
CCC(=O)NCCNc1nc2cc(C)cc(C)c2cc1C#N,-11,4,0,5,2,-1,/,
COc1cc(-c2nc3ccccn3c2/N=C/c2cccc(OC)c2O)ccc1O,-6,0,-5,2,-2,-1,/,
COc1ccccc1N1CCN(S(=O)(=O)CCNC(=O)C2CC2)CC1,/,-2,5,7,-3,-1,/,
SMILES,RBBP9 inhibitor,PME-1 inh,PAD4 inh,Fam108B inh,LYPLA1 inh,LYPLA2 inh,RBBP9 confirm,others
CC/C(=C\C(=O)c1ccncc1)Nc1ccc(O)cc1,47*,5,77*,-1,1,4,5,PAD4 confirm=-5
Cn1c(=O)c(NCCc2ccccc2)c2c3c(cccc31)C(=O)c1ccccc1-2,109*,191*,151*,156*,148*,174*,144*,Fam108b confirm=178*;Fam108b inh=0;LYPLA1 conf=130*;LYPLA2 confirm=170*
Cc1ccc(S(=O)(=O)Nc2ccc3oc(=O)sc3c2)c(C)c1,20*,-1,22*,9,-1,1,16*,PAD4 confirm=7
CCOc1cccc(-c2cc(C(=O)N3N=C(C)CC3(O)C(F)F)c3ccccc3n2)c1 (stereo not drawn),-7,-7,-3,-2,-2,-9,/,
Cc1nc(CSc2nnc3scc(-c4ccc(Cl)cc4)n23)cs1,4,7,-2,1,4,11,/,
Cc1ccsc1C=Nc1ccc(O)cc1,15*,55*,30*,42*,38*,40*,13,Fam108b confirm=4;LYPLA1 conf=6;LYPLA2 confirm=-1;PAD4 confirm=-5
COc1ccc(NC(=O)CSc2nc(C)c3c(c2C#N)CCCC3)cc1,-9,2,-2,0,3,13,/,
